According to paper PMC5891368 (European journal of medicinal chemistry, 2018):
Entries after “also recorded” stand apart in the source; their conditions may differ.

Key:
MDA-MB-231 cells [1] = test: Matrigel invasion assay induced by CXCR4/CXCL12; format: cell-based; settings: Homo sapiens, MDA-MB-231, 22 h, read-out: inhibition of Matrigel invasion
Procedure, shortened: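 MDA-MB-231 cells were pre-treated with test compound at 100 nM and then seeded in the top chamber of a Matrigel invasion chamber in serum-free medium. CXCL12α at 200 ng/mL in the bottom chamber served as chemoattractant. After 22 h in a humidified incubator, non-invading cells were swabbed off. Invading cells were methanol-fixed, stained with H&E and counted to give percent invasion.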

xylene-induced ear edema [2] = settings: mouse, in vivo; cited from earlier work
xylene-induced ear edema [3] = test: xylene-induced ear edema model; format: in vivo, mouse; settings: after treatment with compound
phosphorylation of Akt = test: Western blot, CXCL12 induced phosphorylation of Akt; format: cell-based; settings: dose-dependent
Procedure, shortened: (§1)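 Rabbit monoclonal primaries (1:500, overnight, 4 °C) were phospho-Akt Ser473 with pan-Akt for Akt, and phospho-p44/42 MAPK Thr202/Tyr204 with total p44/42 for p44/42. Detection used HRP goat anti-rabbit (1:10000, 1 h) and enhanced chemiluminescence.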

[4] = test system: phosphorylation of p44/42; test: Western blot, CXCL12 induced phosphorylation of p44/42; format: cell-based
Procedure, shortened: as §1

MDA-MB-231 cells [5] = test: cytotoxicity, cell viability; format: cell-based, human; settings: MDA-MB-231 (CXCR4-positive); up to 10 μM; MTT
Procedure, shortened: (§2)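 Cells were seeded at 3000 per well in 96-well plates and grown 24 h at 37 °C in a CO2 incubator. They were then exposed at 37 °C to test compound or vehicle control. CellTiter 96AQ (MTT-type) reagent was added for a further 2 h, and absorbance was read at 490 nm.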

MCF-10A cells = test: cytotoxicity, cell viability; format: cell-based; settings: up to 10 μM, MTT
SKBR3 cells = test: cytotoxicity, cell viability; format: cell-based; settings: SKBR3 (CXCR4-positive); MTT; 72 h
Procedure, shortened: as §2

MCF-7 cells = test: cytotoxicity, cell viability; format: cell-based; settings: MCF-7 (CXCR4-positive); MTT; 72 h
Procedure, shortened: as §2

AC1-ExR cells = test: cytotoxicity, cell viability; format: cell-based; settings: AC1-ExR (CXCR4-positive); MTT; 72 h
Procedure, shortened: as §2

184A1N4 cells = test: cytotoxicity, cell viability; format: cell-based; settings: 184A1N4 (CXCR4-negative); MTT; 72 h
Procedure, shortened: as §2

SMILES: c1cc(CN2CCCNCCNCCCNCC2)ccc1CN1CCCNCCNCCCNCC1 [AMD3100]
- inhibition at 0.1 µM (MDA-MB-231 cells [1]): 55%
- toxicity in this animal model (xylene-induced ear edema [2]): serious toxicity

SMILES: O=C(NCc1ccc(CNS(=O)(=O)c2ccccc2)cc1)c1ccc(CNc2ncccn2)cc1 [Compound 7a, N-(4-(phenylsulfonamidomethyl)benzyl)-4-((pyrimidin-2-ylamino)methyl)benzamide]
- number of inflammatory cells in inflammatory tissues (histological analysis) (xylene-induced ear edema [3]): significantly decreased
- swollen volume and thickness of the mouse ear (histological analysis) (xylene-induced ear edema [3]): significantly reduced
- active concentration for inhibition of Akt phosphorylation (phosphorylation of Akt): 1 nM
- concentration suppressing phosphorylation of p44 [4]: 0.1 nM
- antiproliferative activity / cytotoxicity (MDA-MB-231 cells [5]): did not inhibit the proliferation; also recorded: no statistically significant differences
- antiproliferative activity / cytotoxicity (MCF-10A cells): did not inhibit the proliferation
- antiproliferative activity / cytotoxicity (SKBR3 cells): no statistically significant differences
- antiproliferative activity / cytotoxicity (MCF-7 cells): no statistically significant differences
- antiproliferative activity / cytotoxicity (AC1-ExR cells): no statistically significant differences
- antiproliferative activity / cytotoxicity (184A1N4 cells): no statistically significant differences
